Test results from publication PMC2785155 (The Journal of Biological Chemistry, 2009).

How the values were obtained:
SufBC [1] = target: T1, SufBC (Thermotoga maritima, UniProt Q9X188); assay: stopped-flow ADP dissociation trapped by MDCC-ParM; format: binding; details: 50 mM Tris-HCl pH 7.5, 100 mM KCl, 5 mM MgCl2, 2 mM dithiothreitol, 20 °C
T1 sequence (Q9X188 1-246): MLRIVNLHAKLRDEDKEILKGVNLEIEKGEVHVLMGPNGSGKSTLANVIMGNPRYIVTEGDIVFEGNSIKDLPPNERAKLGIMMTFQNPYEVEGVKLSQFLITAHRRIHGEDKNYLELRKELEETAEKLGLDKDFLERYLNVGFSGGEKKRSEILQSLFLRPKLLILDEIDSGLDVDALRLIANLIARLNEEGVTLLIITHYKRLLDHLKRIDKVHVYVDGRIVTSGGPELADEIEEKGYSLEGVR
T1 sequence (Q9X189 1-464 partner): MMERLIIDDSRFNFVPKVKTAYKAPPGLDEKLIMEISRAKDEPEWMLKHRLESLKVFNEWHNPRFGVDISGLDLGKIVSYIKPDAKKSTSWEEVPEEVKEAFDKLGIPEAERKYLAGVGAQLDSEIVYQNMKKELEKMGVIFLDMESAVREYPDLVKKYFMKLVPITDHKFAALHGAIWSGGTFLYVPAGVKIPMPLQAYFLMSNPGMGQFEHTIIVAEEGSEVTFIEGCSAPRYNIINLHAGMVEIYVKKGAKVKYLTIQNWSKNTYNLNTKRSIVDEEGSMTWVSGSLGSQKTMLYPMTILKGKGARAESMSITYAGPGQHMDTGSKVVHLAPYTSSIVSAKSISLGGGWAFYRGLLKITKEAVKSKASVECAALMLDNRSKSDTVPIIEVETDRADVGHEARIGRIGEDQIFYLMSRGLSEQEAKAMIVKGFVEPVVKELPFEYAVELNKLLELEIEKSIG
How it was run: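 SufBC (13 μM) was preincubated with 4 μM ADP in one stopped-flow syringe. It was rapidly mixed with 80 or 160 μM MDCC-ParM ADP sensor, which traps ADP released from SufBC. ADP dissociation was read from the change in MDCC fluorescence over time.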

SufBC [2] = target: T1, SufBC; details: 50 mM Tris-HCl pH 7.5, 100 mM KCl, 5 mM MgCl2, 2 mM dithiothreitol, 20 °C

| Structure (SMILES) | rate constant (ADP dissociation) (SufBC [1]) | single-turnover stopped-flow, MDCC-PBP and MDCC-ParM sensors (SufBC [2]) |
| --- | --- | --- |
| Nc1ncnc2c1ncn2[C@@H]1O[C@H](COP(=O)(O)OP(=O)(O)O)[C@@H](O)[C@H]1O [ADP] | 0.046 s⁻¹ |  |
| Nc1ncnc2c1ncn2[C@@H]1O[C@H](COP(=O)(O)OP(=O)(O)OP(=O)(O)O)[C@@H](O)[C@H]1O [ATP] |  | study ADP and Pi release during a single turnover of ATP hydrolysis by SufBC |
